Compounds with a hit are over-represented: about 1.5% of the library has one in this group of screens.
CCR6 antag = CCR6 receptor antagonists, primary screen, cell-based, CHO-K1, luminescence, beta-arrestin, uHTS. CHO-K1 CCR6 PathHunter beta-arrestin, CCL20-stimulated. inhibition, % at 20 µM. 340,000 compounds, 0.49% hits;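 active = compounds whose inhibition of the agonist-driven luminescence signal at 20 µM reaches about 50%, limit read from the data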;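 note: cells stimulated with CCL20 at 14 nM final; plate controls were DMSO with CCL20 for no effect and DMSO without agonist for full effect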
APJ antag = antagonists of human apelin receptor APJ, primary screen, CHO-K1 cells, beta-arrestin complementation, luminescence; inhibition, % at 20 µM; 330,000 compounds, 0.32% hits; AID 2521, 2010;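 active = inhibition above about 40% at 20 µM, limit read from the data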;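 note: cells challenged with 10 nM apelin-13 agonist together with compound; plate controls were apelin-13 plus DMSO wells for no effect and DMSO wells lacking apelin-13 for full effect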
Target sequence (P35414 whole entry, looked up): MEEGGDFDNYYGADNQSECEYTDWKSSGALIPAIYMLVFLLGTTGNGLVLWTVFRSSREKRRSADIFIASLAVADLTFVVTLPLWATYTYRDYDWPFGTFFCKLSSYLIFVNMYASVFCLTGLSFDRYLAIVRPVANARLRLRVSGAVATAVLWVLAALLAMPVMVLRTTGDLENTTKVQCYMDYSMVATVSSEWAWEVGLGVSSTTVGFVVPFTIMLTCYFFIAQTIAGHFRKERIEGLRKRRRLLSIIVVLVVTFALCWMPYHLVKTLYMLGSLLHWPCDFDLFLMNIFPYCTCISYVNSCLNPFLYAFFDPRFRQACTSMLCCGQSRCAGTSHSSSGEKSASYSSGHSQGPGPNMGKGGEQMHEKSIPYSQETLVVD
EBI2 antag = EBI2 receptor antagonists, beta-arrestin recruitment, primary screen, cell-based, luminescence, 7a,25-OHC stimulation, uHTS. G-protein coupled receptor 183 (Homo sapiens), P32249. 7a,25-OHC stimulated. inhibition, % at 5 µM. 360,000 compounds, 0.81% hits; in the data active = inhibition above about 38%;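 note: enzyme fragment complementation signal reports receptor beta-arrestin coupling in cells; 0% = agonist plus DMSO wells and 100% = wells without agonist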
CXCR6 block = CXCR6 receptor inhibitors, primary screen, cell-based, beta-arrestin, luminescence, CHO-K1 PathHunter, 1536-well | 360,000 compounds, 0.36% hits | AID 602244, 2012 | inhibition, % at 20 µM | C-X-C chemokine receptor type 6 (Homo sapiens), O00574; in the data active = inhibition above about 34%, passing the limit was not always enough;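 note: antagonist mode with CXCL16 agonist at 10 nM final; 0% = 10 nM CXCL16 with DMSO and 100% = unstimulated wells without agonist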
APJ agonist = agonists of human apelin receptor APJ, primary screen, CHO-K1 cells, PathHunter beta-arrestin, luminescence. activation, % at 20 µM. P35414. 330,000 compounds, 0.11% hits. 0% DMSO wells, 100% apelin;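 active = activation more than six SD over the plate average, tested at 20 µM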;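 note: 0% = DMSO alone and 100% = apelin-13 at 10 nM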
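Test system – PathHunter CHO-K1 APJ (AGTRL-1) beta-arrestin reporter cells · Input – 1000 cells/well · Compound – single test compound dose, 20 µM final, 1% DMSO · Times – compound stimulation 90 min at 25 °C, detection 60 min · Technique – beta-gal luminescence · Read-out basis – APJ–arrestin association signal · Control set – negative DMSO alone, positive Apelin-13 at 10 nM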
APJ antag confirm = APJ antagonists blocking beta-arrestin recruitment, confirmation, cell-based, luminescence, single concentration, uHTS hits; shares compounds with APJ antag; 950 compounds, 66% hits; antagonist mode; inhibition, % at 20 µM; AID 2766, 2010; in the data active = inhibition above about 50%
Active calls of the source: *.

`O=C(NCc1cccnc1)c1cccc(S(=O)(=O)NCc2ccccc2)c1` gave CCR6 antag -6, APJ antag 8, EBI2 antag -6, CXCR6 block -8 and APJ agonist -2.
For Cc1nc2ccc(S(=O)(=O)CCC(=O)NCCc3ccccc3)cc2s1 the results were EBI2 antag -6 and CXCR6 block 1.
Screening Cc1cccn2c(=O)c3cc(C(=O)NC4CCCCC4)c(=N)n(Cc4ccccc4)c3nc12 returned CCR6 antag 12, APJ antag 52*, EBI2 antag 16, CXCR6 block 2, APJ agonist -12 and APJ antag confirm 30.
Screening CC(C(=O)OCC(=O)c1cccc([N+](=O)[O-])c1)N1C(=O)C2C3C=CC(C3)C2C1=O (stereo unspecified) returned CCR6 antag 51*, APJ antag 48*, EBI2 antag 5, CXCR6 block 17, APJ agonist -12 and APJ antag confirm 62*.
For O=C1NC(=S)N/C1=C/c1cccc([N+](=O)[O-])c1O the results were CCR6 antag 46, APJ antag 43*, EBI2 antag 6, CXCR6 block 44*, APJ agonist -11 and APJ antag confirm 79*.
`CN(C(=O)c1cccc(NC(=O)Cc2cccc(NC(=O)C3CCN(C(=O)CCc4ccccc4)CC3)c2)c1)C1CC1` gave CCR6 antag -5, EBI2 antag 0 and CXCR6 block 2.
`CN1CCN(C(=O)c2cnn(-c3ccccc3)c2NC(=O)c2ccccc2)CC1` gave CCR6 antag 3, APJ antag 13, EBI2 antag -10, CXCR6 block 7 and APJ agonist -2.
`O=C(COc1ccc(CNC[C@H]2O[C@@H](n3ccc(=O)[nH]c3=O)[C@H](O)[C@@H]2O)cc1)Nc1ccccn1` gave EBI2 antag -11 and CXCR6 block 11.
Screening CC(C)(C)N(Cc1ccccc1)C(=O)c1cc2ccccc2o1 returned CCR6 antag 21, APJ antag 45*, EBI2 antag 15, CXCR6 block 2, APJ agonist -2 and APJ antag confirm 23.
For Cn1cc(-c2ccc(C(=O)Nc3cccc(Oc4ccccc4)c3)c3occc23)cn1 the results were EBI2 antag 27 and CXCR6 block -5.
`COc1ccc(C2CC(c3ccccc3C(F)(F)F)=NN2c2ccc(S(N)(=O)=O)cc2)cc1` (stereo unspecified) gave CCR6 antag 30, EBI2 antag 16 and CXCR6 block 4.
O=C(O)c1ccc(N=N/C(=N\Nc2ccc(C(=O)O)cc2)c2ccccc2)cc1 was read as CCR6 antag 49, APJ antag 55*, EBI2 antag 17, CXCR6 block 25, APJ agonist -7 and APJ antag confirm 84*.
`COc1ccccc1OC(=O)c1cc2ccccc2oc1=O` gave CCR6 antag -6, APJ antag 11, EBI2 antag -12, CXCR6 block -1 and APJ agonist -1.
Screening Cc1ccc(N=Nc2ccc(O)c3ncccc23)cc1C returned CCR6 antag 55*, APJ antag 53*, EBI2 antag 14, CXCR6 block 40*, APJ agonist -13 and APJ antag confirm 68*.
For CCOC(=O)C1CCCN(C(=O)C(CCSC)NC(=O)COc2ccccc2)C1 (stereo unspecified) the results were CCR6 antag 8, APJ antag 15, EBI2 antag -7, CXCR6 block -9 and APJ agonist -2.
`COc1cc(/C=C/C(=O)OCC(=O)c2ccc[nH]2)ccc1O` gave EBI2 antag -10 and CXCR6 block -1.
For CC(C)CC1Nc2ncnc(N3CCN(c4ccccc4)CC3)c2N(Cc2ccccc2)C1=O (stereo unspecified) the results were CCR6 antag 10, APJ antag -5, EBI2 antag 1, CXCR6 block 16 and APJ agonist 1.
For CN(CCCC(=O)O)c1ccc(N=Nc2ccc([N+](=O)[O-])cc2)cc1 the results were CCR6 antag 65*, APJ antag 46*, EBI2 antag 6, CXCR6 block 56*, APJ agonist -10 and APJ antag confirm 89*.
`CC(=O)Nc1ccc(Cc2ccc3[nH]c(=O)cc(C)c3c2)cc1` gave APJ antag 44*, APJ agonist -3 and APJ antag confirm 9.
For COc1ccc2c(c1)/C(=C/c1cc(OC)c(OC)c(OC)c1)C(=O)N2 the results were CCR6 antag 19, EBI2 antag 12 and CXCR6 block 5.
For COc1ccc(NC(=O)CCSc2ccc(C)cc2)cc1 the results were CCR6 antag 0, APJ antag 14, EBI2 antag -15, CXCR6 block -1 and APJ agonist 2.
Screening O=S1(=O)CC(N2CCCC2)CN1Cc1cn(Cc2cccc(C(F)(F)F)c2)nn1 (stereo unspecified) returned EBI2 antag 2 and CXCR6 block -3.
Screening O=C(c1cc(-c2ccccc2Cl)on1)N1CCCC1 returned CCR6 antag 22, APJ antag 10, EBI2 antag 3, CXCR6 block -1 and APJ agonist -2.
N#CC(c1ccccc1)c1ccc2c(C(F)(F)F)cc(C(F)(F)F)nc2n1 (stereo unspecified) was read as CCR6 antag 53*, APJ antag 42*, EBI2 antag -20, CXCR6 block 23, APJ agonist -5 and APJ antag confirm 88*.
`CCOC(=O)c1c(-c2ccc(-c3ccccc3)cc2)csc1NC(=O)CNCCN(C)C` gave CCR6 antag 78*, APJ antag 43*, EBI2 antag -7, CXCR6 block 32, APJ agonist -6 and APJ antag confirm 96*.
`COc1ccc(NC(=O)COC(=O)CCCC2=NS(=O)(=O)c3ccccc3N2)cc1` gave CCR6 antag -9, APJ antag 4, EBI2 antag -1, CXCR6 block 2 and APJ agonist 5.
Screening COC(=O)C1NN=C(C(=O)c2ccc(Cl)cc2)C1c1ccc(OC)cc1 (stereo unspecified) returned CCR6 antag 58*, APJ antag 65*, EBI2 antag 12, CXCR6 block 27, APJ agonist -10 and APJ antag confirm 81*.
COc1cccc(C(=O)Nc2ccc3ccccc3c2)c1 was read as CCR6 antag 3, APJ antag 7, EBI2 antag 13, CXCR6 block -6 and APJ agonist 2.
For Cc1cc([N+](=O)[O-])nn1CC(=O)NNC(=S)Nc1ccc([N+](=O)[O-])cc1 the results were CCR6 antag 40, APJ antag 47*, EBI2 antag 11, CXCR6 block 27, APJ agonist -7 and APJ antag confirm 70*.
Screening Nc1nnc(SCC(=O)Nc2ccc(Cl)c(C(=O)O)c2)s1 returned CCR6 antag -2, APJ antag 46*, EBI2 antag 0, CXCR6 block -22, APJ agonist -4 and APJ antag confirm 35.
`C#CCNC(=O)C[C@@H]1C[C@@]2(C(=O)OCC)CCCC=C2N(CCCCCCCC)C1=O` gave EBI2 antag 6 and CXCR6 block 8.

High-throughput results as filed in PubChem BioAssay.
